Results reported in the EternaBench riboswitch data.

System: MS2 coat protein
Assay: apparent Kd, MS2 coat protein; higher = weaker binding; RNA-MaP array; FMN 200 µM where present
Procedure, shortened: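 Each design was made on Illumina sequencing-chip clusters by stalled E. coli RNA polymerase and titrated with SNAP-549-labelled MS2 coat protein from 0.7 or 1.5 nM, doubling to 3 µM, in the absence and then the presence of constant ligand. The buffer was 100 mM Tris-HCl pH 7.5, 80 mM KCl, 4 mM MgCl2, BSA, DTT, yeast tRNA and Tween-20. The apparent Kd is the median of filtered per-cluster fits of binding curves, with green signal normalised to red-channel RNA signal and control-cluster median Fmax.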

[1] = designed as: OFF switch for flavin mononucleotide, no ligand
[2] = ligand present: flavin mononucleotide, designed as: OFF switch for flavin mononucleotide
[3] = designed as: ON switch for flavin mononucleotide, no ligand
[4] = ligand present: flavin mononucleotide, designed as: ON switch for flavin mononucleotide

Sequence	apparent Kd [1]	apparent Kd [2]	apparent Kd [3]	apparent Kd [4]
AAUUAUUUACAGAAGGAGUAAGAUUAUGUAUUACUAGGAUAUGUAAACAUGAGGAUCACCCAUGUGUUUGUAGGUUUUUUAUGU	13.4 nM	7.79 nM	–	–
CUGCUUCCCAGUUUGGUUAUUUAUACAGAAGGCCAUUCACAUGAGGAUCACCCAUGUCAAGUAAUGGAGGAUAUGUUAUUGUCG	–	–	6.64 nM	4.65 nM
UGUGCUAUGUAGAAGGCAGAUCUGAUUCAGAUCUGAGGAUAUACAUGAGGAUCACCCAUGUUAUGCACCAGCACGAGAGUGCAG	9.17 nM	24 nM	–	–
GUACUGUAGUGAGGAUAUACGAGAUCGAUAGAUCGGCGAUCCAUUAAUACAUGAGGAUCACCCAUGUAGAAGGCACUUCAGUAC	6.25 nM	78.4 nM	–	–
GGUGUGCAGCAGGAUAUCCAUCCGCGGUAUGGUGGAGAAGGGCUGACAUGAGGAUCACCCAUGUGCGUCCUAGG	40.3 nM	133 nM	–	–
UUGAUGUCAGGAUAUGCUUAAUAUAUUUUAUUAUAAUAUAUACAUGAGGAUCACCCAUGUAGAAGGGACAUUGU	28.7 nM	23.8 nM	–	–
GCGCUUAUACAGAAGGCCAUAUACAUGAGGAUCACCCAUGUUAUUUGGUGGAGGAUAUGUUUUUUAUUACAGGUAGUUGAGCGC	–	–	7.42 nM	5.91 nM
AAAAGACAUGAGGAUCACCCAUGUUAGGAUAUCGUGCAGAAAAAAAAAAAAAACUGCACGAGAAGGAACAAGGA	73.5 nM	88.5 nM	–	–
ACCGUGCAAGGAUAUCGUUACCUCGACAUGAGGAUCACCCAUGUGGCCAUAUAGCGAUUGCGAGAAGGUGCGGGUA	127 nM	112 nM	–	–
AUCCGCUCGUCAGGAUAUACGUCACUGCGUCAGCAGUGUGGUAAGAUCACAUGAGGAUCACCCAUGUAGAAGGGACGAGCUGAU	13.6 nM	276 nM	–	–
AGUACUACAGGAUAUACAUGAGUGAUACUCAUAUACCUUCUACAUGAGGAUCACCCAUGUAGAAGGGUAGUACA	15.3 nM	12.5 nM	–	–
UGGUCCUGAGGAUAUGCACCUCAAGUUAUCGUUCACCAUGCACAUGAGGAUCACCCAUGUAGAAGGUAGGAUCG	18.8 nM	16.6 nM	–	–
UCCUUGUCCUGAGGAUAUCCGCGGUUCCCAUAAGGAGAAGGCAGGACAUGAGGAUCACCCAUGUACCCAGAAAACGUGCAGAGU	24 nM	156 nM	–	–
AUCAAUCGUGUAGGAUAUGCGUGGCGAAGCUAUGCAGAAGGACAUGAGGAUCACCCAUGUCUUUCUGUCUGUGUACAGACAGGA	20.4 nM	71.5 nM	–	–
AGUAGAUCAGGAUAUACAUGAAAGAUCAAAAUGUCACUACUACAUGAGGAUCACCCAUGUAGAAGGGAUCUACA	52.9 nM	36.7 nM	–	–
AGCUCGUACACAGGAUAUCCGUUGCUGCGCACUGGAGAAGGGUGACAUCCGCACAUGAGGAUCACCCAUGUACCGGGACAAUAU	–	–	282 nM	640 nM
AAACACGGACAUGAGGAUCACCCAUGUGGCGAAAGCCUUGGGAGAAGGAUAAAUAUAUAAUAAAAUUAGGAUAUUCAUACCGUG	–	–	306 nM	104 nM
CCCGGCGAGUCGCUACGCCGAGAGCAGGAUAUUCCGCCGUGAUCUACAUGAGGAUCACCCAUGUGGAAGAAGGGCUACACAAAA	15.1 nM	158 nM	–	–
UGAAGGUAAGGAUAUACAUGAGGAUCACCCAUGUUGUCAUUUCUGUCUGGGCAGGCAUGUAGAAGGUACCUACA	26.4 nM	87.3 nM	–	–
UGUUUUUAUGUGAGGAUAUGGGUUUGGUUGCGGGCUUAGAAGGUACAUGAGGAUCACCCAUGUACUUUGUGCAU	16.4 nM	17 nM	–	–
AAUGUGUGUGGAGGAUAUAUAACAUGACAACAAACACAUACAUGAGGAUCACCCAUGUCCCAUGUAUAGAAGGCCAUAUAUAUA	–	–	662 nM	618 nM
AAAAAAAAAAGGCAGGAUAUUCAAAAAAAAACAUGAGGAUCACCCAUGUAAAAAAAAAAAAAAUGGAAGAAGGGCCAAAAAAAAAA	–	–	21.1 nM	22.5 nM
CGAUAGGACAGAGGAUAUACACAUGAGGAUCACCCAUGUGAUUACAACUCUUAAGAUUCAAACAUGUAGAAGGCUGUCCUAUCG	11.9 nM	30.4 nM	–	–
